Consider 24 molecules from ChEMBL document CHEMBL1158362, “4-Phenoxybutoxy-substituted heterocycles--a structure-activity relationship study of blockers of the lymphocyte potassium channel Kv1.3” (Eur J Med Chem, 2009).

Series [1] has as its target Potassium voltage-gated channel subfamily A member 3 (Homo sapiens, UniProt P22001). Description: Inhibition of Kv1.3 potassium channel expressed in mouse L929 cells by whole cell patch clamp. The series is classed as cell-based. In outline:
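Currents were evoked by 500 ms pulses to 40 mV every 45 s. Each compound was run three times at 4–5 concentrations, each on a different cell. IC50 came from a Hill fit of the reduction in area under the current curve.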
On the technique in general: Patch clamp records ionic current or voltage across a cell membrane.

In series [2] the target is Potassium voltage-gated channel subfamily A member 5 (Homo sapiens) (UniProt P22460). Description: Inhibition of Kv1.5 potassium channel by whole cell patch clamp. In outline:
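Currents were recorded by whole-cell patch clamp from MEL-C88 cells. Each compound was tested three times at 4–5 concentrations, each experiment on a different cell. IC50 came from a Hill-equation fit of the reduction in area under the current curve.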

A short description of series [3]: Selectivity for Kv1.3 potassium channel over Kv1.5 potassium channel.
The nature of series [4]: Half life in po dosed rhesus monkey. It is filed as ADME, organism-based, Macaca mulatta. The note with it: in vivo.
Series [5] is described as follows: Half life in po dosed rat. It is filed as ADME, organism-based. As to conditions: in vivo.

The structures appear in SMILES notation.

A word on the IC50: it is the concentration that inhibits the measured activity by half. In general, half-life refers to the time needed for the level to fall by half in the phase considered.

Chain of Potassium voltage-gated channel subfamily A member 5 (Homo sapiens) (P22460 whole entry): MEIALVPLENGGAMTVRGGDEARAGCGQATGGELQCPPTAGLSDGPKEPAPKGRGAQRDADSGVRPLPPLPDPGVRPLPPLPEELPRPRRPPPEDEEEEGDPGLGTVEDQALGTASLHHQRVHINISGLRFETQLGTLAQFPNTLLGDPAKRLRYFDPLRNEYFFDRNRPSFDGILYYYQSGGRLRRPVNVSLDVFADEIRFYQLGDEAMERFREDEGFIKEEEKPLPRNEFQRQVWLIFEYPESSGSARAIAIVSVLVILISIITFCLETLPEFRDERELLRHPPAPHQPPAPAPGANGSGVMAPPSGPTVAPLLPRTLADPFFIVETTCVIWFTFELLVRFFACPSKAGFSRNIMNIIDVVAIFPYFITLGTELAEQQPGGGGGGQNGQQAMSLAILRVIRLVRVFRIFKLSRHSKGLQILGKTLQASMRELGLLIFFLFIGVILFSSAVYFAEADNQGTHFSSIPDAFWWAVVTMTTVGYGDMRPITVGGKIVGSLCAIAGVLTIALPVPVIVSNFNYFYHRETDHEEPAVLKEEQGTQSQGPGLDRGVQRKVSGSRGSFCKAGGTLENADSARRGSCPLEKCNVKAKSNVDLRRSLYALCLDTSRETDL
Chain of Potassium voltage-gated channel subfamily A member 3 (P22001 whole entry): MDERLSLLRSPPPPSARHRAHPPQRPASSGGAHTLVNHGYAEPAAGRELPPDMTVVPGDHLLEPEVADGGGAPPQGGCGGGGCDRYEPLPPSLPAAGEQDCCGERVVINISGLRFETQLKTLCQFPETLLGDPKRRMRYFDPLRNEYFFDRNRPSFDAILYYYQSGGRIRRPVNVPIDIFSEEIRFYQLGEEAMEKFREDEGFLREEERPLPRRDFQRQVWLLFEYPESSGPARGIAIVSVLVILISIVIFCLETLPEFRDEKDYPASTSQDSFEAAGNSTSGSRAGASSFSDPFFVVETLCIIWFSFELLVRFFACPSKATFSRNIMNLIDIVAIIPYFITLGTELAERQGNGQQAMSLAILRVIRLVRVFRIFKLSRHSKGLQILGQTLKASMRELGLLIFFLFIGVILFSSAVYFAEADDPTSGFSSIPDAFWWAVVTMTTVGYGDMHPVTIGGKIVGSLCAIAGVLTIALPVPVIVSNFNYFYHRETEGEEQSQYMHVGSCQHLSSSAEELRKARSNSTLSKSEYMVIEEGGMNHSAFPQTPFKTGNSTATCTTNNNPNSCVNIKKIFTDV

Consider `c1ccc(OCCCCOc2ccccc2)cc1`, for which, in series [1], the IC50 is 20000 nM.

On to `O=C1c2ccccc2C(=O)c2c(OCCCCOc3ccccc3)cccc21`, for which the IC50 amounted to 10000 nM in series [2] and 7000 nM in series [1]. In addition, the Ratio IC50 (Kv1.5/Kv1.3) in series [3] was 1.43.

Turning to `O=c1ccc2cc3ccoc3c(OCCCCOc3ccccc3)c2o1`, the IC50 in series [2] and in series [1] was 1000 nM in each case.

For `COc1cc2nc3occc3c(OCCCCOc3ccccc3)c2cc1OC`, the IC50 in series [2] is 480 nM; in series [1], 150 nM. Moreover, the Ratio IC50 (Kv1.5/Kv1.3) in series [3] was 3.2.

With `COc1c2ccoc2c(OCCCCOc2ccccc2)c2oc(=O)cc(C)c12`, the IC50 amounted to 280 nM in series [2] and 318 nM in series [1]. Besides, the Ratio IC50 (Kv1.5/Kv1.3) in series [3] amounted to 0.88.

For `c1ccc(OCCCCOC2c3ccccc3Oc3ccccc32)cc1`, the results for the IC50 in series [2] and in series [1] were 15000 nM and 12000 nM, respectively.

As to `O=c1c(OCCCCOc2ccccc2)c(-c2ccccc2)oc2ccccc12`, the IC50 in series [2] stood at 10000 nM; in series [1], 1000 nM. Also, in series [3], the Ratio IC50 (Kv1.5/Kv1.3) is 10.

With `Cn1c(=O)cc(OCCCCOc2ccccc2)c2ccccc21`, the IC50 in series [2] came out at 1500 nM; in series [1] it was 670 nM.

For `O=c1cc(OCCCCOc2ccccc2)c2ccccc2o1`, the IC50 in series [2] is 1500 nM; in series [1], 890 nM. Moreover, in series [3], the Ratio IC50 (Kv1.5/Kv1.3) turned out to be 1.69.

With `O=c1ccoc2cc3occc3c(OCCCCOc3ccccc3)c12`, the IC50 in series [2] worked out at 200 nM; in series [1], 170 nM.

For `Cc1cc(=O)c2c(OCCCCOc3ccccc3)c3ccoc3cc2o1`, the figures for the IC50 in series [2] and in series [1] were 310 nM and 233 nM, respectively. Also, in series [3], the Ratio IC50 (Kv1.5/Kv1.3) was 1.33.

Turning to `c1ccc(OCCCCOc2cccc3ccccc23)cc1`, the IC50 in series [1] was found to be 15000 nM.

For the molecule `O=c1ccc2c(OCCCCOc3ccccc3)c3ccoc3cc2o1`, the IC50 in series [2] stood at 45 nM. In addition, the half-life in series [4] is 6.7 h; in series [5], 3 h.

For `c1ccc(OCCCCOc2cccc3occc23)cc1`, the IC50 amounted to 1000 nM in series [2] and 650 nM in series [1].

Turning to `COc1cccc2c(=O)c3ccccc3n(CCCCOc3ccccc3)c12`, the values for the half-maximal inhibitory concentration (IC50) in series [2] and in series [1] were 450 nM and 165 nM, respectively. In addition, the Ratio IC50 (Kv1.5/Kv1.3) in series [3] is 2.73.

For the molecule `O=c1c2ccccc2n(CCCCOc2ccccc2)c2occc12`, the results for the IC50 in series [2] and in series [1] were 2000 nM and 1000 nM, respectively. The Ratio IC50 (Kv1.5/Kv1.3) in series [3] was 2.

In series [2], `c1ccc(OCCCCOc2ncnc3ccccc23)cc1` returned a 50% inhibitory concentration (IC50) of 25000 nM.

Regarding `COc1c2ccoc2cc2oc(=O)ccc12` [BERGAPTEN], the values for the IC50 in series [2] and in series [1] were 177000 nM and 101000 nM, respectively. Moreover, in series [3], the Ratio IC50 (Kv1.5/Kv1.3) stood at 1.75.

In the case of `COc1c2occc2c(OCCCCOc2ccccc2)c2c(=O)cc(C)oc12`, the IC50 in series [2] turned out to be 2500 nM; in series [1], 1500 nM. Further, the Ratio IC50 (Kv1.5/Kv1.3) in series [3] is 1.67.

With `COc1c2occc2c(OC)c2c(OCCCCOc3ccccc3)cc(=O)oc12`, the IC50 in series [2] was 850 nM; in series [1] it was 450 nM. For the same molecule, the Ratio IC50 (Kv1.5/Kv1.3) in series [3] was determined as 1.89.

For the molecule `S=c1ccc2c(OCCCCOc3ccccc3)c3ccoc3cc2o1`, the 50% inhibitory concentration (IC50) in series [2] came to 380 nM; in series [1], 17 nM. The Ratio IC50 (Kv1.5/Kv1.3) in series [3] came out at 22.

Turning to `c1ccc(OCCCCOc2c3ccccc3nc3occc23)cc1`, the 50% inhibitory concentration (IC50) in series [2] is 2000 nM; in series [1] it was 1000 nM. Besides, the Ratio IC50 (Kv1.5/Kv1.3) in series [3] was 2.

On to `c1ccc(OCCCCOc2ccnc3ccccc23)cc1`, for which the IC50 in series [2] is 3500 nM; in series [1] it was > 10000 nM. Further, in series [3], the Ratio IC50 (Kv1.5/Kv1.3) was < 0.35.

As for `O=c1ccc2c(OCCCCOc3ccccc3)cccc2o1`, the IC50 was 520 nM in series [2] and 150 nM in series [1]. Also, the Ratio IC50 (Kv1.5/Kv1.3) in series [3] is 3.47.
